ChEMBL document CHEMBL5058577, “EUbOPEN Chemogenomics Library 2 (Multiplex)” (2022)

Test system: HEK-293T
Test: Multiplex assay against HEK293T
Format: toxicity, cell-based
Details: human
How it was run: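 Compound was added to live cells that had been stained at seeding with Hoechst33342, BioTracker Green Microtubule Cytoskeleton Dye, MitoTracker Red and Annexin V Alexa Fluor 680, and imaging followed on a CQ1 microscope at 37°C and 5% CO2. CellPathfinder machine-learning gating divided cells into Hoechst high-intensity objects or normal cells, normal cells into healthy, pyknosed or fragmented nuclei, and pyknosed cells into mitotic or apoptotic. Tubulin, mitochondrial-mass and membrane-permeability phenotypes are per cents of healthy-nucleus cells.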

[1] = 12 h, 1 µM, compound concentration 1 uM, replicate 1
[2] = 12 h, 1 µM, compound concentration 1 uM, replicate 2
[3] = 12 h, 10 µM, compound concentration 10 uM, replicate 1
[4] = 12 h, 10 µM, compound concentration 10 uM, replicate 2
[5] = 24 h, 1 µM, compound concentration 1 uM, replicate 1
[6] = 24 h, 1 µM, compound concentration 1 uM, replicate 2
[7] = 24 h, 10 µM, compound concentration 10 uM, replicate 1
[8] = 24 h, 10 µM, compound concentration 10 uM, replicate 2
[9] = 48 h, 1 µM, compound concentration 1 uM, replicate 1
[10] = 48 h, 1 µM, compound concentration 1 uM, replicate 2
[11] = 48 h, 10 µM, compound concentration 10 uM, replicate 1
[12] = 48 h, 10 µM, compound concentration 10 uM, replicate 2

With `O=C(Nc1cc(-c2ccccc2)nn1-c1ccccc1F)c1ccc([N+](=O)[O-])cc1` the “Population Apoptotic (%)” value [1] was 33%, the “Population Fragmented Nuclei (%)” value [1] was 7% and the “Population Healthy Nuclei (%)” value [1] was 78%. For the same compound, the “Population Hoechst High Intensity Objects (%)” value [1] was 9%, the “Population Membrane Permeable-Phenotype (%)” value [1] was 0% and the “Population Mitochondria Different-Phenotype (%)” value [1] was 31%. The “Population Mitotic Cells (%)” value [1] was 66%, the “Population Normal (%)” value [1] was 90% and the “Population Pyknosed Nuclei (%)” value [1] was 13%. For the same compound, the “Population Tubulin-Different-Phenotype (%)” value [1] was 19%, the “Total Cell Count” value [1] was 402 and the “Population Apoptotic (%)” value [2] was 37%. For the same compound, the “Population Fragmented Nuclei (%)” value [2] was 6%, the “Population Healthy Nuclei (%)” value [2] was 83% and the “Population Hoechst High Intensity Objects (%)” value [2] was 6%. The “Population Mitochondria Different-Phenotype (%)” value [2] was 48%, the “Population Mitotic Cells (%)” value [2] was 62% and the “Population Normal (%)” value [2] was 94%. For the same compound, the “Population Pyknosed Nuclei (%)” value [2] was 9%, the “Total Cell Count” value [2] was 417 and the “Population Apoptotic (%)” value [3] was 37%. The “Population Fragmented Nuclei (%)” value [3] was 10%, the “Population Healthy Nuclei (%)” value [3] was 71% and the “Population Hoechst High Intensity Objects (%)” value [3] was 5%. The “Population Membrane Permeable-Phenotype (%)” value [3] was 0%, the “Population Mitochondria Different-Phenotype (%)” value [3] was 41% and the “Population Mitotic Cells (%)” value [3] was 62%. For the same compound, the “Population Normal (%)” value [3] was 94%, the “Population Pyknosed Nuclei (%)” value [3] was 17% and the “Population Tubulin-Different-Phenotype (%)” value [3] was 40%. The “Total Cell Count” value [3] was 342, the “Population Apoptotic (%)” value [4] was 44% and the “Population Fragmented Nuclei (%)” value [4] was 6%. For the same compound, the “Population Healthy Nuclei (%)” value [4] was 73%, the “Population Hoechst High Intensity Objects (%)” value [4] was 6% and the “Population Mitochondria Different-Phenotype (%)” value [4] was 65%. The “Population Mitotic Cells (%)” value [4] was 55%, the “Population Normal (%)” value [4] was 93% and the “Population Pyknosed Nuclei (%)” value [4] was 20%. The “Population Tubulin-Different-Phenotype (%)” value [4] was 45%, the “Total Cell Count” value [4] was 367 and the “Population Apoptotic (%)” value [5] was 33%. For the same compound, the “Population Fragmented Nuclei (%)” value [5] was 8%, the “Population Healthy Nuclei (%)” value [5] was 78% and the “Population Hoechst High Intensity Objects (%)” value [5] was 4%. The “Population Membrane Permeable-Phenotype (%)” value [5] was 0%, the “Population Mitochondria Different-Phenotype (%)” value [5] was 21% and the “Population Mitotic Cells (%)” value [5] was 66%. The “Population Normal (%)” value [5] was 95%, the “Population Pyknosed Nuclei (%)” value [5] was 12% and the “Population Tubulin-Different-Phenotype (%)” value [5] was 17%. The “Total Cell Count” value [5] was 481, the “Population Apoptotic (%)” value [6] was 35% and the “Population Fragmented Nuclei (%)” value [6] was 12%. The “Population Membrane Permeable-Phenotype (%)” value [6] was 1%, the “Population Mitochondria Different-Phenotype (%)” value [6] was 31% and the “Population Mitotic Cells (%)” value [6] was 64%. The “Population Pyknosed Nuclei (%)” value [6] was 8%, the “Population Tubulin-Different-Phenotype (%)” value [6] was 16% and the “Total Cell Count” value [6] was 530. The “Population Apoptotic (%)” value [7] was 15%, the “Population Fragmented Nuclei (%)” value [7] was 9% and the “Population Healthy Nuclei (%)” value [7] was 77%. For the same compound, the “Population Hoechst High Intensity Objects (%)” value [7] was 2%, the “Population Membrane Permeable-Phenotype (%)” value [7] was 0% and the “Population Mitochondria Different-Phenotype (%)” value [7] was 35%. The “Population Mitotic Cells (%)” value [7] was 84%, the “Population Normal (%)” value [7] was 97% and the “Population Pyknosed Nuclei (%)” value [7] was 13%. The “Population Tubulin-Different-Phenotype (%)” value [7] was 35%, the “Total Cell Count” value [7] was 434 and the “Population Apoptotic (%)” value [8] was 22%. The “Population Fragmented Nuclei (%)” value [8] was 7%, the “Population Healthy Nuclei (%)” value [8] was 83% and the “Population Hoechst High Intensity Objects (%)” value [8] was 3%. For the same compound, the “Population Mitochondria Different-Phenotype (%)” value [8] was 47%, the “Population Mitotic Cells (%)” value [8] was 77% and the “Population Normal (%)” value [8] was 96%. For the same compound, the “Population Pyknosed Nuclei (%)” value [8] was 8%, the “Population Tubulin-Different-Phenotype (%)” value [8] was 33% and the “Total Cell Count” value [8] was 482. The “Population Apoptotic (%)” value [9] was 17%, the “Population Fragmented Nuclei (%)” value [9] was 13% and the “Population Healthy Nuclei (%)” value [9] was 79%. The “Population Hoechst High Intensity Objects (%)” value [9] was 3%, the “Population Membrane Permeable-Phenotype (%)” value [9] was 2% and the “Population Mitochondria Different-Phenotype (%)” value [9] was 14%. The “Population Mitotic Cells (%)” value [9] was 82%, the “Population Normal (%)” value [9] was 96% and the “Population Pyknosed Nuclei (%)” value [9] was 7%. For the same compound, the “Population Tubulin-Different-Phenotype (%)” value [9] was 9%, the “Total Cell Count” value [9] was 893 and the “Population Apoptotic (%)” value [10] was 33%. The “Population Fragmented Nuclei (%)” value [10] was 17%, the “Population Healthy Nuclei (%)” value [10] was 74% and the “Population Hoechst High Intensity Objects (%)” value [10] was 2%. The “Population Mitochondria Different-Phenotype (%)” value [10] was 15%, the “Population Mitotic Cells (%)” value [10] was 66% and the “Population Normal (%)” value [10] was 97%. For the same compound, the “Population Tubulin-Different-Phenotype (%)” value [10] was 11%, the “Total Cell Count” value [10] was 799 and the “Population Apoptotic (%)” value [11] was 22%. For the same compound, the “Population Fragmented Nuclei (%)” value [11] was 12%, the “Population Healthy Nuclei (%)” value [11] was 77% and the “Population Hoechst High Intensity Objects (%)” value [11] was 2%. The “Population Membrane Permeable-Phenotype (%)” value [11] was 2%, the “Population Mitochondria Different-Phenotype (%)” value [11] was 19% and the “Population Mitotic Cells (%)” value [11] was 77%. The “Population Normal (%)” value [11] was 97%, the “Population Pyknosed Nuclei (%)” value [11] was 9% and the “Population Tubulin-Different-Phenotype (%)” value [11] was 23%. For the same compound, the “Total Cell Count” value [11] was 671, the “Population Apoptotic (%)” value [12] was 20% and the “Population Fragmented Nuclei (%)” value [12] was 15%. For the same compound, the “Population Hoechst High Intensity Objects (%)” value [12] was 3%, the “Population Membrane Permeable-Phenotype (%)” value [12] was 1% and the “Population Mitochondria Different-Phenotype (%)” value [12] was 27%. For the same compound, the “Population Mitotic Cells (%)” value [12] was 79%, the “Population Normal (%)” value [12] was 96% and the “Population Pyknosed Nuclei (%)” value [12] was 6%. The “Population Tubulin-Different-Phenotype (%)” value [12] was 26% and the “Total Cell Count” value [12] was 666.
